Laboratory results as given in ChEMBL document CHEMBL1136468, “B-ring unsaturated estrogens: biological evaluation of 17alpha-Dihydroequilein and novel B-Nor-6-thiaequilenins as tissue selective estrogens” (Bioorg Med Chem Lett, 2003).

What was measured:
Estrogen receptor = biological target: T1, Estrogen receptor (Homo sapiens, UniProt P03372); experiment: Binding affinity against human estrogen receptor alpha
T1 sequence (P03372 whole entry): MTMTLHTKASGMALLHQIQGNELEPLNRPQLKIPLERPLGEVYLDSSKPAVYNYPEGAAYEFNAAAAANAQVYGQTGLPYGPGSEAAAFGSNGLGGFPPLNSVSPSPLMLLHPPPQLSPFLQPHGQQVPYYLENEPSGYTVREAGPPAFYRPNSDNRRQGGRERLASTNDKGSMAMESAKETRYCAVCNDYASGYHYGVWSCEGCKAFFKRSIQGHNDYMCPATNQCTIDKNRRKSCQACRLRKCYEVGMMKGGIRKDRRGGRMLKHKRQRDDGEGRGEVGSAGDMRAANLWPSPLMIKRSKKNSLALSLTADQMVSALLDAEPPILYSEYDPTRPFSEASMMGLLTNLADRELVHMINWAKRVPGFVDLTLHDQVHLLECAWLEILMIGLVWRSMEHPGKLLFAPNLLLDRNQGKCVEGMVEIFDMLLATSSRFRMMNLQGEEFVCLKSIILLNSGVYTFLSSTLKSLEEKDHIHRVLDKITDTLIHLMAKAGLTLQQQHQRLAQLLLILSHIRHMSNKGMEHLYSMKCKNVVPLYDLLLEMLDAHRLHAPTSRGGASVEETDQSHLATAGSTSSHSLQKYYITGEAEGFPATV

Estrogen receptor beta = Estrogen receptor beta (Homo sapiens, UniProt Q92731); experiment: Binding affinity against human estrogen receptor beta
Procedure, shortened: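 Competitive binding to human ERβ, reported as Ki (nM). Compounds generally run in duplicate; minimum significant ratio for the binding assay is 2-fold.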

Rattus norvegicus [1] = experiment: Bone density at proximal metaphysis of excised femur in ovariectomized (OVX) rats at 0.1 mg/kg dose; format: functional
Procedure, shortened: (§1)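 Six-month-old ovariectomized rats were dosed orally for 5 weeks. Bone density was measured at the proximal metaphysis of the excised femur. Percent protection was calculated for each animal as (BMD test − BMD OVX)/(BMD sham − BMD OVX) × 100. Statistics used one-way ANOVA with p < 0.05.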

Rattus norvegicus [2] = experiment: Bone density at proximal metaphysis of excised femur in ovariectomized (OVX) rats at 0.01 mg/kg dose; format: functional; procedure, shortened: as §1
Rattus norvegicus [3] = experiment: (§2) Percent decrease in serum cholesterol in ovariectomized (OVX) rats at 10 mg/kg dose; format: functional
Procedure, shortened: (§3)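 Six-month-old ovariectomized rats were dosed orally for 5 weeks, and total serum cholesterol was measured against OVX controls. Groups were compared by one-way ANOVA with p < 0.05.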

Rattus norvegicus [4] = experiment: Bone density at proximal metaphysis of excised femur in ovariectomized (OVX) rats at 10.00 mg/kg dose; format: functional; procedure, shortened: as §1
Rattus norvegicus [5] = experiment: (§4) Percent decrease in serum cholesterol in ovariectomized (OVX) rats at 0.10 mg/kg dose; format: functional; details: dose 0.1 mg/kg; procedure, shortened: as §3
Rattus norvegicus [6] = experiment: Bone density at proximal metaphysis of excised femur in ovariectomized (OVX) rats at 1.00 mg/kg dose; format: functional; procedure, shortened: as §1
Rattus norvegicus [7] = experiment: as §2; format: functional; parameters: scale not given: the % may be the effect or the level left; procedure, shortened: as §3
Rattus norvegicus [8] = organism: Rattus norvegicus; experiment: Effective dose in rat; format: functional
Rattus norvegicus [9] = experiment: as §4; parameters: scale not given: the % may be the effect or the level left; details: dose 0.1 mg/kg

Chain of Estrogen receptor beta (Q92731 whole entry): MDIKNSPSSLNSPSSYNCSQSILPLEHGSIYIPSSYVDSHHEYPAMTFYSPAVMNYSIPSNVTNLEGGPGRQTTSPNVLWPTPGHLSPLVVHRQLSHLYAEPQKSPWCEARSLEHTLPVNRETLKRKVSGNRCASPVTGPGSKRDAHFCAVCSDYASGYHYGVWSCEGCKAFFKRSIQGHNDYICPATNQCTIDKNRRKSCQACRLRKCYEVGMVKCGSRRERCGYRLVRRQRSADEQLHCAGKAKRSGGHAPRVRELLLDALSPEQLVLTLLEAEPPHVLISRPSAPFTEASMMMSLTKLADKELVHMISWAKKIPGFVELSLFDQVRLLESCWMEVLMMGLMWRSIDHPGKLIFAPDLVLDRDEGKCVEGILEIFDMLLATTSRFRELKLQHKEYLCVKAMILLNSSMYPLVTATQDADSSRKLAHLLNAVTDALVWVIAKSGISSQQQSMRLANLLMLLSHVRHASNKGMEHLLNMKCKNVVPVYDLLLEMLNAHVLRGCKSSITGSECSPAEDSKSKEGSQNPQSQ

Row | SMILES | Ki (Estrogen receptor) [nM] | Ki (Estrogen receptor beta) [nM] | further results
1 | C[C@]12CCc3c(ccc4cc(O)ccc34)[C@@H]1CC[C@H]2O |  | 24 | Protection (Rattus norvegicus [1]): 26.5%; Protection (Rattus norvegicus [2]): 6.1%; Decrease (Rattus norvegicus [3]): 93.8%; Protection (Rattus norvegicus [4]): 119%; Decrease (Rattus norvegicus [5]): 66.3%; Protection (Rattus norvegicus [6]): 59.5%; Activity (Rattus norvegicus [7]): 93.8%; ED50 (Rattus norvegicus [8]): < 0.1 mg/kg
2 | C[C@]12CCc3c(sc4cc(O)ccc34)[C@@H]1CC[C@H]2O | 23 | 73 | 
3 | C[C@@]12CCc3c(sc4cc(O)ccc34)[C@@H]1CC[C@H]2O | 24 | 120 | 
4 | C#C[C@]1(O)CC[C@H]2[C@@H]3CCc4cc(O)ccc4[C@H]3CC[C@@]21C [ETHINYL ESTRADIOL] |  |  | Decrease (Rattus norvegicus [5]): 83.3%; Activity (Rattus norvegicus [9]): 83.3%

Second part, led by results:

Row | Ki (Estrogen receptor) [nM] | Ki (Estrogen receptor beta) [nM] | SMILES | further results
5 | 10 | 47 | C[C@]12CCc3c(sc4cc(O)ccc34)[C@H]1CC[C@@H]2O | 
6 | 4 | 11 | C[C@]12CCc3c(sc4cc(O)ccc34)[C@@H]1CC[C@@H]2O | 
7 | 13 | 17 | C[C@@]12CCc3c(sc4cc(O)ccc34)[C@H]1CC[C@H]2O | 
